The source made the active and inactive calls. No cut-off for these calls is given here.
Experiments:
[1] = tested on: CCRF-CEM; experiment: Drug metabolism in human CEM cells assessed as radioactive 2', 3'-didehydro-3'-deoxy-4'-ethynylthymidine triphosphate accumulation at 2 uM assessed per 10^6 cells; type: ADME, cell-based; settings: TDE = time-dependent effect
In short: (§1)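 CEM cells (2 x 10^7/ml) in RPMI 1640 with 10% dialyzed FBS were incubated at 37°C with 2 µM [3H]analog (75 mCi/mmol) and harvested at 2, 4, 8, 12, 16 and 24 h. Cells were washed in ice-cold PBS with 20 µM dipyridamole and extracted with 15% TCA. Neutralized extracts were separated on a Partisil SAX column with an H2O to 300 mM potassium phosphate gradient and radiometric detection, reported as pmol/10^6 cells, mean ± SD of three experiments.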

[2] = tested on: Human immunodeficiency virus 1; experiment: Antiviral activity against 0.1 MOI HIV1 3B infected in human TZM-b1 cells assessed as inhibition of viral replication after 24 hrs by luciferase assay; type: functional, organism-based
In short: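 TZM-bl cells in phenol red-free RPMI 1640 were infected with HIV-1 IIIB (MOI 0.1) at the time of adding drug at various concentrations, and drug and virus stayed together for 24 h. Lysate luciferase was measured with uninfected background subtracted, in quintuple wells. Inhibition was the mean signal relative to drug-free infected cells.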

[3] = tested on: CCRF-CEM; experiment: Stability in human CEM cells assessed as intracellular radioactive triphosphate metabolite accumulation at 2 uM incubated for 24 hrs measured after 24 hrs of compound removal assessed per 10^6 cells; type: ADME, cell-based
In short: (§2)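 CEM cells were loaded with 2 µM [3H]analog (75 mCi/mmol) for 24 h, washed, and resuspended in drug-free medium. Intracellular metabolites were then measured by SAX-HPLC with radiometric detection at 0, 2, 4, 8, 12 and 24 h after removal. Values are pmol/10^6 cells, mean ± SD of three experiments.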

[4] = tested on: Human immunodeficiency virus 1; experiment: Antiviral activity against 0.1 MOI HIV1 3B infected in human TZM-b1 cells assessed as inhibition of viral replication at 0.02 uM after 24 hrs by luciferase assay; type: functional; settings: Human immunodeficiency virus 1, 3B, TZM-b1, 24 h
In short: (§3)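 TZM-bl cells were plated at 0.5 x 10^4 per well in phenol red-free RPMI 1640 and allowed to adhere 15-18 h at 37°C. After a medium change, drug was added with quintuple wells per concentration, and cells were infected at the same time with HIV-1 IIIB at MOI 0.1. After 24 h, cells were lysed and luciferase was read minus the uninfected background. Values are percentage of mean luminescence in drug-free wells.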

[5] = tested on: CCRF-CEM; experiment: Drug metabolism in human CEM cells assessed as radioactive 2', 3'-didehydro-3'-deoxy-4'-ethynylthymidine triphosphate accumulation at 2 uM after 12 hrs assessed per 10^6 cells; type: ADME, cell-based; in short: as §1
[6] = tested on: Human immunodeficiency virus 1; experiment: Antiviral activity against 0.1 MOI HIV1 3B infected in human TZM-b1 cells assessed as inhibition of viral replication at 0.18 uM after 24 hrs by luciferase assay; type: functional; settings: Human immunodeficiency virus 1, 3B, TZM-b1, 24 h; in short: as §3
[7] = tested on: Human immunodeficiency virus 1; experiment: Antiviral activity against 0.1 MOI HIV1 3B in 24 hrs pretreated human TZM-b1 cells infected 48 hrs post drug removal assessed as inhibition of viral replication at 0.04 to 0.22 uM measured 24 hrs postinfection by luciferase assay; type: functional, organism-based
In short: (§4)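 TZM-bl cells were plated in phenol red-free RPMI 1640, allowed to adhere 15–18 h at 37°C, then exposed to a range of drug concentrations for 24 h. Medium was changed to remove extracellular drug, and cells were infected with HIV-1 IIIB (MOI 0.1) at 0, 24 or 48 h after removal. Luciferase was read 24 h post-infection with uninfected-cell background subtracted, in quintuple wells, and expressed relative to no-drug wells.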

[8] = tested on: CCRF-CEM; experiment: Drug metabolism in human CEM cells assessed as radioactive zidovudine diphosphate accumulation at 2 uM assessed per 10^6 cells; type: ADME, cell-based; settings: TDE = time-dependent effect; in short: as §1
[9] = tested on: Human immunodeficiency virus 1; experiment: Antiviral activity against 0.1 MOI HIV1 3B infected in human TZM-b1 cells assessed as inhibition of viral replication at 0.22 uM after 24 hrs by luciferase assay; type: functional; settings: Human immunodeficiency virus 1, 3B, TZM-b1, 24 h; in short: as §3
[10] = tested on: CCRF-CEM; experiment: Drug metabolism in human CEM cells assessed as radioactive stavudine diphosphate accumulation at 2 uM assessed per 10^6 cells; type: ADME, cell-based; settings: TDE = time-dependent effect; in short: as §1
[11] = tested on: CCRF-CEM; experiment: Drug metabolism in human CEM cells assessed as radioactive stavudine monophosphate accumulation at 2 uM assessed per 10^6 cells; type: ADME, cell-based; settings: TDE = time-dependent effect; in short: as §1
[12] = tested on: CCRF-CEM; experiment: Drug metabolism in human CEM cells assessed as radioactive stavudine triphosphate accumulation at 2 uM assessed per 10^6 cells; type: ADME, cell-based; settings: TDE = time-dependent effect; in short: as §1
[13] = tested on: CCRF-CEM; experiment: Drug metabolism in human CEM cells assessed as radioactive zidovudine triphosphate accumulation at 2 uM assessed per 10^6 cells; type: ADME, cell-based; settings: TDE = time-dependent effect; in short: as §1
[14] = tested on: CCRF-CEM; experiment: Drug metabolism in human CEM cells assessed as radioactive 2', 3'-didehydro-3'-deoxy-4'-ethynylthymidine diphosphate accumulation at 2 uM assessed per 10^6 cells; type: ADME, cell-based; settings: TDE = time-dependent effect; in short: as §1
[15] = tested on: CCRF-CEM; experiment: Drug metabolism in human CEM cells assessed as radioactive 2', 3'-didehydro-3'-deoxy-4'-ethynylthymidine monophosphate accumulation at 2 uM after 12 hrs assessed per 10^6 cells; type: ADME, cell-based; in short: as §1
[16] = tested on: CCRF-CEM; experiment: Stability in human CEM cells assessed as intracellular radioactive phosphorylated metabolite accumulation at 2 uM incubated for 24 hrs measured after 8 hrs of compound removal assessed per 10^6 cells; type: ADME, cell-based; in short: as §2
[17] = tested on: CCRF-CEM; experiment: Drug metabolism in human CEM cells assessed as radioactive zidovudine triphosphate accumulation at 2 uM after 2 hrs assessed per 10^6 cells; type: ADME, cell-based; in short: as §1
[18] = tested on: Human immunodeficiency virus 1; experiment: Antiviral activity against 0.1 MOI HIV1 3B in 24 hrs pretreated human TZM-b1 cells infected 24 hrs post drug removal assessed as inhibition of viral replication at 0.04 to 0.22 uM measured 24 hrs postinfection by luciferase assay; type: functional, organism-based; in short: as §4
[19] = tested on: Human immunodeficiency virus 1; experiment: Antiviral activity against 0.1 MOI HIV1 3B infected in human TZM-b1 cells assessed as inhibition of viral replication at 0.13 uM after 24 hrs by luciferase assay; type: functional; settings: Human immunodeficiency virus 1, 3B, TZM-b1, 24 h; in short: as §3
[20] = tested on: CCRF-CEM; experiment: Drug metabolism in human CEM cells assessed as radioactive zidovudine monophosphate accumulation at 2 uM after 2 hrs assessed per 10^6 cells; type: ADME, cell-based; in short: as §1
[21] = tested on: CCRF-CEM; experiment: Drug metabolism in human CEM cells assessed as radioactive 2', 3'-didehydro-3'-deoxy-4'-ethynylthymidine diphosphate accumulation at 2 uM after 12 hrs assessed per 10^6 cells; type: ADME, cell-based; in short: as §1
[22] = tested on: CCRF-CEM; experiment: Drug metabolism in human CEM cells assessed as radioactive 2', 3'-didehydro-3'-deoxy-4'-ethynylthymidine monophosphate accumulation at 2 uM assessed per 10^6 cells; type: ADME, cell-based; settings: TDE = time-dependent effect; in short: as §1
[23] = tested on: CCRF-CEM; experiment: Drug metabolism in human CEM cells assessed as radioactive zidovudine monophosphate accumulation at 2 uM assessed per 10^6 cells; type: ADME, cell-based; settings: TDE = time-dependent effect; in short: as §1
[24] = tested on: CCRF-CEM; experiment: Drug metabolism in human CEM cells assessed as radioactive zidovudine diphosphate accumulation at 2 uM after 2 hrs assessed per 10^6 cells; type: ADME, cell-based; in short: as §1
[25] = substrate: Cc1cn([C@H]2C[C@H](N=[N+]=[N-])[C@@H](CO)O2)c(=O)[nH]c1=O; settings: Homo sapiens; H9
[26] = substrate: Cc1cn([C@H]2C[C@H](N=[N+]=[N-])[C@@H](CO)O2)c(=O)[nH]c1=O; settings: Homo sapiens; H9; remark: listed apart in the source

Molecule: Cc1cn([C@H]2C[C@H](N=[N+]=[N-])[C@@H](CO)O2)c(=O)[nH]c1=O [ZIDOVUDINE]
- Activity [1]: tde
- inhibition [2]: Dose-dependent effect
- Stability [3]: 0.14 pmol
- inhibition at 0.02 µM [4]: 50%
- Activity [5]: 18 pmol
- inhibition at 0.18 µM [6]: 50%
- inhibition [7]: inactive
- Activity [8]: tde
- inhibition at 0.22 µM [9]: 50%
- Activity [10]: tde
- Activity [11]: tde
- Activity [12]: tde
- Activity [13]: tde
- Activity [14]: tde
- Activity [15]: 18 pmol
- Stability [16]: 2.33 pmol
- Activity [17]: 90 pmol
- inhibition [18]: inactive
- inhibition at 0.13 µM [19]: 50%
- Activity [20]: 90 pmol
- Activity [21]: 18 pmol
- Activity [22]: tde
- Activity [23]: tde
- Activity [24]: 90 pmol

B1: Thymidine kinase, cytosolic (Homo sapiens), P04183 (protein)
chain: MSCINLPTVLPGSPSKTRGQIQVILGPMFSGKSTELMRRVRRFQIAQYKCLVIKYAKDTRYSSSFCTHDRNTMEALPACLLRDVAQEALGVAVIGIDEGQFFPDIVEFCEAMANAGKTVIVAALDGTFQRKPFGAILNLVPLAESVVKLTAVCMECFREAAYTKRLGTEKEVEVIGGADKYHSVCRLCYFKKASGQPAGPDNKENCPVPGKPGEAVAARKLFAPQQILQCSPAN
- Km [25]: 3 µM
- Km [26]: 2.9 µM

From ChEMBL document CHEMBL1137646, “Intracellular metabolism and persistence of the anti-human immunodeficiency virus activity of 2',3'-didehydro-3'-deoxy-4'-ethynylthymidine, a novel thymidine analog” (Antimicrob Agents Chemother, 2007)
